Measurements published in publication PMC5473467 (Nature, 2017).

Tests used:
CpPI(4)K (cgd8_4500) = target: T1, CpPI(4)K (cgd8_4500) (Cryptosporidium parvum, UniProt Q5CVD3); assay: CpPI; assay type: biochemical, C. parvum; conditions: for IC50: Cp PI(4)K IC50, 3 μM ATP
T1 sequence (Q5CVD3 1-1114): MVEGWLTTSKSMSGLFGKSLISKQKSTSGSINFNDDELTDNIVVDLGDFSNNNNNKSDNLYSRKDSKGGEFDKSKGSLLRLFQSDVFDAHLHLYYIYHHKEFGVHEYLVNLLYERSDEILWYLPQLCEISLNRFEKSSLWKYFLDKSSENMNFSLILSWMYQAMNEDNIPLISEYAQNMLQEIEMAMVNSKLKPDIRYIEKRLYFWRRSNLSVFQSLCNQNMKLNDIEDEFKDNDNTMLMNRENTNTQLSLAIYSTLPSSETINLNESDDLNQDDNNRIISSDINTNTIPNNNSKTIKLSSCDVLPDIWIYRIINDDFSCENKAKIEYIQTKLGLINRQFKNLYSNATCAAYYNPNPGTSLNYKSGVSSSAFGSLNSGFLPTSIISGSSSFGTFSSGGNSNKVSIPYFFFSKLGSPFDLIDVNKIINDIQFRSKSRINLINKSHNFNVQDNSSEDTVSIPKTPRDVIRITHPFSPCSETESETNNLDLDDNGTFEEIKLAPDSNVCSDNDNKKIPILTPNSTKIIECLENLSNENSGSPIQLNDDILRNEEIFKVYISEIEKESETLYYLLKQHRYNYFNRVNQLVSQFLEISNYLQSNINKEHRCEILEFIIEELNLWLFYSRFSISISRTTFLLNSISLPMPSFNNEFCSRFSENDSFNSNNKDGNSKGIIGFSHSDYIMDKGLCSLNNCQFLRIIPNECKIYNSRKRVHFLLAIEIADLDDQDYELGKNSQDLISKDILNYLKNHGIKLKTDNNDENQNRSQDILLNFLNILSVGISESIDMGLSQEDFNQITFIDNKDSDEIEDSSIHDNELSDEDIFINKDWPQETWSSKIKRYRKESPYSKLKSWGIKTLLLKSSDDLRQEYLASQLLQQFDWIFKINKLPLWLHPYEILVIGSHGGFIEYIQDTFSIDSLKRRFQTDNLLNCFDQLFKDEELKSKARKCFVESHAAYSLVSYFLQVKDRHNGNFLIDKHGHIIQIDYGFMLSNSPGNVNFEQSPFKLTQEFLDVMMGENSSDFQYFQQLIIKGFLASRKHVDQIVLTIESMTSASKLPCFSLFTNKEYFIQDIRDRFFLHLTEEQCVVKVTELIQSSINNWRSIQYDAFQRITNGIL

Pf 3D7 = assay: P. falciparum 3D7 growth inhibition; assay type: cell-based; conditions: Plasmodium falciparum, 3D7, read-out: Pf 3D7 IC50
C. parvum [1] = assay: C. parvum cytopathic effect; assay type: cell-based, Cryptosporidium parvum; conditions: for EC50: Cryptosporidium parvum, HCT-8, read-out: Cp CPE EC50
Outline: (§1)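 HCT-8 cells were kept in RPMI-1640 with 10% heat-inactivated horse serum. Oocysts were primed in 10 mM HCl in HBSS for 10 min at 37 °C, washed, then excysted in L-15/UltraCULTURE medium with 2 mM taurocholate, 10% horse serum and 200 μM ascorbate. Compound dilutions were made in taurocholate-free medium. EC50 came from ten-point threefold dose–response series.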

C. parvum [2] = assay: C. parvum High Content Imaging; assay type: cell-based; conditions: Cryptosporidium parvum, HCT-8, read-out: Cp HCI IC50
Outline: as §1

C. hominis = C. hominis cytopathic effect; assay type: cell-based, Cryptosporidium hominis; conditions: for EC50: Cryptosporidium hominis, HCT-8, read-out: Ch CPE EC50
Outline: as §1

in vitro = assay type: cell-based; conditions: human, HepG2 CC50, 96 hours
C. parvum UGA2 Fluc = assay: Mouse model following tissue parasite load using whole-animal imaging; assay type: in vivo, IFN-γKO mice; conditions: 100 mg/kg daily from day 7

Compound | inhibition of CpPI(4)K enzymatic activity (CpPI(4)K (cgd8_4500)) | IC50 (CpPI(4)K (cgd8_4500)) [µM] | IC50 (Pf 3D7) [µM] | activity against C. parvum (C. parvum [1]) | EC50 (C. parvum [1]) [µM] | IC50 (C. parvum [2]) [µM] | activity against C. hominis (C. hominis) | EC50 (C. hominis) [µM] | CC50 (in vitro) [µM] | tissue load (C. parvum UGA2 Fluc)
CS(=O)(=O)c1ccc(-c2cnc(N)c(-c3ccc(C(F)(F)F)nc3)c2)cc1 [MMV390048] | do not inhibit | 8.33 ± 2.35 | 0.042 ± 0.022 | inactive | 12.8 ± 6.26 | 13.4 | inactive | 11.8 ± 2.76 | 26.2 ± 16.1 | –
CC(=O)Oc1ccccc1C(=O)Nc1ncc([N+](=O)[O-])s1 [Nitazoxanide] | – | > 10 | > 10 | – | 14.3 ± 7.13 | 2.93 ± 0.808 | – | > 20 | 12.7 ± 2.38 | no change
